Published values collected from several papers.
Each line is one published result; the experiments were not run side by side.
Read-out: enzyme activity
Mode: inhibitor
BRAF V600E: Serine/threonine-protein kinase B-raf (BRAF, Homo sapiens, UniProt P15056, V600E)
BRAF: Serine/threonine-protein kinase B-raf (BRAF, Homo sapiens, UniProt P15056)

Compound | target | method | tested at | inhibition
COc1cc(-c2cc(-c3ccc(N4CCNCC4)cc3)cnc2N)cc(OC)c1OC | BRAF V600E |  | 1 µM | 18%
Cc1ccc(N=Nc2sc(NN=C(CS(=O)(=O)c3ccccc3)c3ccc(C)cc3)nc2C)cc1 | BRAF V600E | ATP luminescence | 10 nM | 29%
C=CC(=O)Nc1cc(Nc2nccc(Nc3cc(Cl)c(F)cc3C(C)(C)O)n2)c(OC)cc1N1CC[C@@H](N(C)C)C1 | BRAF |  | 1 µM | 4%
COc1ccc(-c2csc(NN=C(CS(=O)(=O)c3ccccc3)c3ccc(F)cc3)n2)cc1 | BRAF V600E | ATP luminescence | 10 nM | 25%
Cn1cncc1C1=CN(c2ncnc3[nH]cnc23)CCS1 | BRAF | radiometric | 2 µM | 35.1%
Cc1ccc(C(CS(=O)(=O)c2ccccc2)=NNC2=NC(=O)C(=NNc3ccc(Cl)cc3)S2)cc1 | BRAF V600E | ATP luminescence | 10 µM | 83%
O=C(CSc1nc2nccnc2c(=O)n1CCc1ccccc1)Nc1nccs1 | BRAF |  | 10 µM | 9%
COc1cc2ncnc(Nc3ccc(Oc4ccccc4)cc3C)c2cc1OC | BRAF |  | 1 µM | 7%
Cc1ccc(C(CS(=O)(=O)c2ccccc2)=NN=C2N=C(c3ccc(Br)cc3)CS2)cc1 | BRAF V600E | ATP luminescence | 1 µM | 79%
CS(=O)(=O)Nc1cccc(-c2csc(NC(=O)CSc3nc4nccnc4c(=O)n3CCc3ccccc3)n2)c1 | BRAF V600E |  | 10 µM | 2%
CN(C)C1CCN(CC#Cc2nn(C3CCCC3)c3nc(NCc4ccccc4)ncc23)C1 (stereo not drawn) | BRAF | FRET | 1 µM | 1%
COc1cc2nccc(Oc3ccc(NC(=O)c4c5n(n(-c6ccc(F)cc6)c4=O)CCCC5)cc3)c2cc1OC | BRAF |  | 0.1 µM | 18%
